Measured values reported in ChEMBL document CHEMBL1124476, “1-(2-aminoethyl)-6-aryl-4H- [1,2,4]triazolo[4,3-a][1,4]benzodiazepines with diuretic and natriuretic activity” (J Med Chem, 1989).

What was measured:
[1] = Diuretic activity at 40 mg/kg (screening dose-55.2 umol/kg) in […] in a one stage experiment; T/C = urine vol of treated rats / urine vol of control rats; assay type: functional
Method in brief: (§1)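 40 mg/kg given by gavage in 25 mL/kg 0.9% saline with 0.5% (carboxymethyl)cellulose. Four rats per agent, two per metabolism cage; 20 controls; 5 h urine. T/C = treated/control urine volume. Stage-1 T/C of 1.66 or more leads to stage 2; product T/C1·T/C2 of 3.34 or more counts as active.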

[2] = Diuretic activity at 40 mg/kg (screening dose-55.2 umol/kg) in […] in a two stage experiment; T/C1.2 = urine vol of treated rats / urine vol of control rats; assay type: functional; method in brief: as §1
Rattus norvegicus [3] = experiment: Mean excretion of potassium in conscious rats at a dose of 100 mg/kg given orally; assay type: ADME, organism-based; parameters: dose 100 mg/kg, route oral; conditions: in vivo, po
Method in brief: (§2)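 Secondary dose-response in male Sprague-Dawley rats (~160 g), fasted and hydrated as in the primary screen. Oral gavage at 0.3-100 mg/kg in 25 mL/kg saline/0.5% CMC, three cages of two rats per dose. Urine collected 5 h; Na, K, Cl, HCO3 measured. Values are mean excretion (mequiv), compared with controls at P < 0.05.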

Rattus norvegicus [4] = experiment: Mean excretion of sodium in conscious rats at a dose of 0.3 mg/kg given orally; assay type: ADME, organism-based; parameters: dose 0.3 mg/kg, route oral; conditions: in vivo, po
Method in brief: (§3)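 Male Sprague-Dawley rats, about 160 g, fasted 24 h and water withheld 1 1/2 h beforehand; food and water withheld during the test. Dosing by gavage with 25 mL/kg 0.9% saline containing 0.5% (carboxymethyl)cellulose, agent dissolved or suspended. Three cages of two rats each per dose, held in metabolism cages. Urine collected over 5 h. Volume given in mL, Na+ in mequiv. Significance versus control at P < 0.05.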

Rattus norvegicus [5] = experiment: Mean excretion of chloride in conscious rats at a dose of 100 mg/kg given orally; assay type: ADME, organism-based; parameters: dose 100 mg/kg, route oral; conditions: in vivo, po; method in brief: as §2
Rattus norvegicus [6] = species on record: Rattus norvegicus; experiment: […]; assay type: ADME, organism-based, Urine; parameters: dose 3 mg/kg, route oral; conditions: in vivo, po, 3 mg/kg; method in brief: as §3
Rattus norvegicus [7] = experiment: Mean excretion of sodium in conscious rats at a dose of 3.0 mg/kg given orally; assay type: ADME, organism-based; parameters: dose 3 mg/kg, route oral; conditions: in vivo, po; method in brief: as §3
Rattus norvegicus [8] = experiment: Mean excretion of sodium in conscious rats at a dose of 10 mg/kg given orally; assay type: ADME, organism-based; parameters: dose 10 mg/kg, route oral; conditions: in vivo, po; method in brief: as §3
Rattus norvegicus [9] = species on record: Rattus norvegicus; experiment: […]; assay type: ADME, organism-based, Urine; parameters: dose 1 mg/kg, route oral; conditions: in vivo, po, 1 mg/kg
Method in brief: (§4)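 Dose-response test in male Sprague-Dawley rats of about 160 g, fasted 24 h, with water withheld 1½ h before and during the test. Each rat got a single gavage of 25 mL/kg 0.9% saline with 0.5% carboxymethylcellulose carrying the agent (0.3–100 mg/kg range). Rats were housed two per metabolism cage, and urine was collected for 5 h. Mean urine volume (mL) was compared with controls (P < 0.05).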

Rattus norvegicus [10] = species on record: Rattus norvegicus; experiment: […]; assay type: ADME, organism-based, Urine; parameters: dose 0.3 mg/kg, route oral; conditions: in vivo, po, 0.3 mg/kg; method in brief: as §4
Rattus norvegicus [11] = experiment: Mean excretion of sodium in conscious rats at a dose of 30 mg/kg given orally; assay type: ADME, organism-based; parameters: dose 30 mg/kg, route oral; conditions: in vivo, po; method in brief: as §3
Rattus norvegicus [12] = experiment: Mean excretion of potassium in conscious rats at a dose of 0.3 mg/kg given orally; assay type: ADME, organism-based; parameters: dose 0.3 mg/kg, route oral; conditions: in vivo, po; method in brief: as §2
Rattus norvegicus [13] = species on record: Rattus norvegicus; experiment: […]; assay type: ADME, organism-based, Urine; parameters: dose 10 mg/kg, route oral; conditions: in vivo, po, 10 mg/kg; method in brief: as §3
Rattus norvegicus [14] = experiment: Mean excretion of […] in conscious rats at a dose of 1.0 mg/kg given orally; assay type: ADME, organism-based; parameters: dose 1 mg/kg, route oral; conditions: in vivo, po; method in brief: as §3
Rattus norvegicus [15] = experiment: Mean excretion of chloride in conscious rats at a dose of 30 mg/kg given orally; assay type: ADME, organism-based; parameters: dose 30 mg/kg, route oral; conditions: in vivo, po; method in brief: as §2
Rattus norvegicus [16] = species on record: Rattus norvegicus; experiment: […]; assay type: ADME, organism-based, Urine; parameters: dose 100 mg/kg, route oral; conditions: in vivo, po, 100 mg/kg; method in brief: as §3
Rattus norvegicus [17] = experiment: Mean excretion of potassium in conscious rats at a dose of 1.0 mg/kg given orally; assay type: ADME, organism-based; parameters: dose 1 mg/kg, route oral; conditions: in vivo, po; method in brief: as §2
Rattus norvegicus [18] = experiment: Mean excretion of chloride in conscious rats at a dose of 10 mg/kg given orally; assay type: ADME, organism-based; parameters: dose 10 mg/kg, route oral; conditions: in vivo, po; method in brief: as §2
Rattus norvegicus [19] = experiment: Mean excretion of potassium in conscious rats at a dose of 3.0 mg/kg given orally; assay type: ADME, organism-based; parameters: dose 3 mg/kg, route oral; conditions: in vivo, po; method in brief: as §2
Rattus norvegicus [20] = experiment: Mean excretion of potassium in conscious rats at a dose of 30 mg/kg given orally; assay type: ADME, organism-based; parameters: dose 30 mg/kg, route oral; conditions: in vivo, po; method in brief: as §2
[21] = Diuretic activity at 40 mg/kg (screening dose 88.2 umol/kg) in […] in a one stage experiment; T/C = urine vol of treated rats / urine vol of control rats; assay type: functional; method in brief: as §1
Rattus norvegicus [22] = species on record: Rattus norvegicus; experiment: […]; assay type: ADME, organism-based, Urine; parameters: dose 30 mg/kg, route oral; conditions: in vivo, po, 30 mg/kg; method in brief: as §3
Rattus norvegicus [23] = experiment: Mean excretion of Cl- in conscious rats at a dose of 0.3 mg/kg given orally; assay type: ADME, organism-based, Urine; parameters: dose 0.3 mg/kg, route oral; conditions: in vivo, po; method in brief: as §4
Rattus norvegicus [24] = experiment: Mean excretion of potassium in conscious rats at a dose of 10 mg/kg given orally; assay type: ADME, organism-based; parameters: dose 10 mg/kg, route oral; conditions: in vivo, po; method in brief: as §2
Rattus norvegicus [25] = experiment: Mean excretion of sodium in conscious rats at a dose of 100 mg/kg given orally; assay type: ADME, organism-based; parameters: dose 100 mg/kg, route oral; conditions: in vivo, po; method in brief: as §3
[26] = Diuretic activity at 40 mg/kg (screening dose-88.2 uM/Kg) in […] in a two stage experiment; T/C1.2 = urine vol of treated rats / urine vol of control rats; assay type: functional; method in brief: as §1
Rattus norvegicus [27] = experiment: Mean excretion of chloride in conscious rats at a dose of 1.0 mg/kg given orally; assay type: ADME, organism-based; parameters: dose 1 mg/kg, route oral; conditions: in vivo, po; method in brief: as §2
Rattus norvegicus [28] = experiment: Mean excretion of chloride in conscious rats at a dose of 3.0 mg/kg given orally; assay type: ADME, organism-based; parameters: dose 3 mg/kg, route oral; conditions: in vivo, po; method in brief: as §2
[29] = Diuretic activity at 40 mg/kg (screening dose-61.6 umol/kg) in […] in a one stage experiment; T/C = urine vol of treated rats / urine vol of control rats; assay type: functional; method in brief: as §1
[30] = Diuretic activity at 40 mg/kg (screening dose-100.8 umol/kg) in […] in a one stage experiment; T/C = urine vol of treated rats / urine vol of control rats; assay type: functional; method in brief: as §1

With `CN(C)CCc1nnc2n1-c1ccc(Cl)cc1C(c1ccccc1)=NC2` the “T/C 1” value [1] was 1.66 and the “T/C 1.2” value [2] was 3.04.
For `CSc1ccc2c(c1)C(c1ccccc1)=NCc1nnc(C(CN(C)C)c3ccccc3)n1-2` (stereo not given), the “Mean excretion of K+” value (Rattus norvegicus [3]) was 0.28 m equiv, the “Mean excretion of Na+” value (Rattus norvegicus [4]) was 0.88 m equiv and the “Mean excretion of Cl-” value (Rattus norvegicus [5]) was 2.17 m equiv. For the same molecule, the Mean urine volume (Rattus norvegicus [6]) was 5.2 mL, the “Mean excretion of Na+” value (Rattus norvegicus [7]) was 0.91 m equiv and the “Mean excretion of Na+” value (Rattus norvegicus [8]) was 1.39 m equiv. For the same molecule, the Mean urine volume (Rattus norvegicus [9]) was 5.12 mL, the Mean urine volume (Rattus norvegicus [10]) was 3.92 mL and the “Mean excretion of Na+” value (Rattus norvegicus [11]) was 1.87 m equiv. For the same molecule, the “Mean excretion of K+” value (Rattus norvegicus [12]) was 0.31 m equiv, the Mean urine volume (Rattus norvegicus [13]) was 6.83 mL and the “Mean excretion of Na+” value (Rattus norvegicus [14]) was 0.94 m equiv. For the same molecule, the “Mean excretion of Cl-” value (Rattus norvegicus [15]) was 1.69 m equiv, the Mean urine volume (Rattus norvegicus [16]) was 14.14 mL and the “Mean excretion of K+” value (Rattus norvegicus [17]) was 0.31 m equiv. For the same molecule, the “Mean excretion of Cl-” value (Rattus norvegicus [18]) was 1.28 m equiv, the “Mean excretion of K+” value (Rattus norvegicus [19]) was 0.36 m equiv and the “Mean excretion of K+” value (Rattus norvegicus [20]) was 0.25 m equiv. For the same molecule, the “T/C 1” value [21] was 2.29, the Mean urine volume (Rattus norvegicus [22]) was 10.39 mL and the “Mean excretion of Cl-” value (Rattus norvegicus [23]) was 0.76 m equiv. For the same molecule, the “Mean excretion of K+” value (Rattus norvegicus [24]) was 0.23 m equiv, the “Mean excretion of Na+” value (Rattus norvegicus [25]) was 2.52 m equiv and the “T/C 1.2” value [26] was 6.6. The “Mean excretion of Cl-” value (Rattus norvegicus [27]) was 0.89 m equiv and the “Mean excretion of Cl-” value (Rattus norvegicus [28]) was 0.9 m equiv.
For `Clc1ccc2c(c1)C(c1ccccc1)=NCc1nnc(C(CN3CCN(c4ccccc4)CC3)c3ccccc3)n1-2.O=C(O)C(=O)O` (stereo not given), the “T/C 1” value [29] was 0.95.
With `C=C(c1ccccc1)c1nnc2n1-c1ccc(Cl)cc1C(c1ccccc1)=NC2` the “T/C 1” value [30] was 0.76.
